Data taken from ChEMBL document CHEMBL3817737, “Structure-Based Identification of Novel Ligands Targeting Multiple Sites within a Chemokine-G-Protein-Coupled-Receptor Interface” (J Med Chem, 2016).

Legend:
[1] = biological target: T1, Stromal cell-derived factor 1 (Homo sapiens, UniProt P48061); experiment: Binding affinity to His6-SUMO fusion tagged wild type human [U-15N]CXCL12 expressed in Escherichia coli assessed as induction of chemical shift perturbations to residues at I4/I6 binding site by 2D 1H-15N HMQC NMR spectroscopy
Summary of the method: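 [U-15N]-CXCL12 WT was made as a His6SUMO fusion in E. coli (Terrific Broth, 1 mM IPTG) and taken from inclusion bodies by Ni-NTA. Combined CSP = ((5ΔδH)2+(ΔδN)2)0.5. Kd came from single-site quadratic fits of the most-perturbed residues, fitted individually and averaged (±SD).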

[2] = biological target: T1, Stromal cell-derived factor 1; experiment: Binding affinity to His6-SUMO fusion tagged wild type human [U-15N]CXCL12 expressed in Escherichia coli by 2D 1H-15N HMQC NMR spectroscopy
[3] = biological target: Stromal cell-derived factor 1 (Homo sapiens, UniProt P48061, A65C/L36C)
Sequence of Stromal cell-derived factor 1 (Homo sapiens, UniProt P48061, A65C/L36C) (P48061 22-93 L57C/A86C limits assumed): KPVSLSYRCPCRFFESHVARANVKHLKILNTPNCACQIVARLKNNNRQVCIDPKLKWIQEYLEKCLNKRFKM

T1 sequence (P48061 whole entry, the tested form may be a part): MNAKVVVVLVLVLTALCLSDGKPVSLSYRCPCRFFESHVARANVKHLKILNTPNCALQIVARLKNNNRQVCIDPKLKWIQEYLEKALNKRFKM

Activity [1] [%] | Kd ([2]; read-out: Kd) [µM] | Kd [3] [µM] | Kd [2] | SMILES
16.7 | 1700 |  |  | C[C@H](NC(=O)CCn1ccc2c(Cl)cccc21)C(=O)O
 |  | 74 | Dose-dependent effect | CC(C)O.CCCOc1ccc(C(Nc2ccc(F)cc2)P(=O)(O)O)cc1 (stereo unspecified)
12.5 |  |  |  | Cc1ccc(NS(=O)(=O)c2ccc(OCC(=O)O)c(C)c2)cc1C
12.5 |  |  |  | O=C(O)CC1c2ccccc2CCN1C(=O)Nc1cccc(F)c1 (stereo unspecified)
